Assay results taken from ChEMBL document CHEMBL1255169, “Synthesis, structure-affinity relationships, and radiolabeling of selective high-affinity 5-HT4 receptor ligands as prospective imaging probes for positron emission tomography” (J Med Chem, 2010).

What was measured:
D(3) dopamine receptor = D(3) dopamine receptor (Rattus norvegicus, UniProt P19020); assay: Binding affinity to rat dopamine D3 receptor
[1] = molecular target: T1, Alpha-2B adrenergic receptor (Homo sapiens, UniProt P18089); assay: Binding affinity to human adrenergic alpha2B receptor
T1 sequence (P18089 whole entry): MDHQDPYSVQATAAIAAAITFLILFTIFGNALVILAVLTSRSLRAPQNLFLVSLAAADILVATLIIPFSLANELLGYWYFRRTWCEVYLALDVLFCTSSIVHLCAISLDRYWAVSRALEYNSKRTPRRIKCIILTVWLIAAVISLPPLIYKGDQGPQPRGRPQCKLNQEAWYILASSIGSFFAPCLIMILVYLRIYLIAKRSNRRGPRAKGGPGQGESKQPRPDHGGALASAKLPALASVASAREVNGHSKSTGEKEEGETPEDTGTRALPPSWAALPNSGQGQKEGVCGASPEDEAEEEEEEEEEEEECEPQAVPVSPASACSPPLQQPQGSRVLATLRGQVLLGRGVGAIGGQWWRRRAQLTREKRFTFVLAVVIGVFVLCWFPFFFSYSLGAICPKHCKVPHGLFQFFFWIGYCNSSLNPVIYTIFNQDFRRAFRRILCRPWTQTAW
Summary of the method: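 Radioligand binding run by the NIMH Psychoactive Drug Screening Program as part of a broad receptor and binding-site panel, which included α1A, α1B, α1D and α2A–C subtypes. Affinity is expressed as Ki.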

[2] = molecular target: Beta-3 adrenergic receptor (Rattus norvegicus, UniProt P26255); assay: Binding affinity to rat adrenergic beta3 receptor
Chain of Beta-3 adrenergic receptor (P26255 whole entry): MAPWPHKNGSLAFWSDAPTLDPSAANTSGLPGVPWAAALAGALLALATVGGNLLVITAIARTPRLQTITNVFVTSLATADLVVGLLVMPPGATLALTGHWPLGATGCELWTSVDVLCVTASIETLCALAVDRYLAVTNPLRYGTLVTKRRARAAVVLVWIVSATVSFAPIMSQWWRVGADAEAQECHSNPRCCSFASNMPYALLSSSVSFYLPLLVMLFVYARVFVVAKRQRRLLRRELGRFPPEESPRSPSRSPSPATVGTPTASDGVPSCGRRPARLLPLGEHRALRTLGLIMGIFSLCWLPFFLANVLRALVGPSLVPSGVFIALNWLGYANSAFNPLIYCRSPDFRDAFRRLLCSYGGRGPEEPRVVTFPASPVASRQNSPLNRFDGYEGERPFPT

[3] = molecular target: 5-hydroxytryptamine receptor 2B (Homo sapiens, UniProt P41595); assay: Binding affinity to human 5-HT2B receptor
Chain of 5-hydroxytryptamine receptor 2B (P41595 whole entry): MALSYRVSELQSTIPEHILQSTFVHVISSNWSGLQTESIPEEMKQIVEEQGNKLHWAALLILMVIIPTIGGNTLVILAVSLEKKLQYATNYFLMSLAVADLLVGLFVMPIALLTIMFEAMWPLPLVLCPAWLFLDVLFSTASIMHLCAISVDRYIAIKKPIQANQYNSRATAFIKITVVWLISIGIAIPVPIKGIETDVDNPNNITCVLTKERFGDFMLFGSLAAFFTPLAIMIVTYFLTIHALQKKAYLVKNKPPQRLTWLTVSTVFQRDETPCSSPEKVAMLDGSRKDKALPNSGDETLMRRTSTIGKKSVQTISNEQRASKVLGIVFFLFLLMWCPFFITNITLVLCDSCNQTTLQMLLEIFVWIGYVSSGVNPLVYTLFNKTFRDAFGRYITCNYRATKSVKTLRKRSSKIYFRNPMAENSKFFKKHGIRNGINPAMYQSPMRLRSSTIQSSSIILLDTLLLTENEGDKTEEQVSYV

[4] = molecular target: GABA-A receptor; agonist GABA site; assay: Binding affinity to human GABAA receptor; assay type: protein-complex assay
[5] = molecular target: Kappa-type opioid receptor (Homo sapiens, UniProt P41145); assay: Binding affinity to human kappa opioid receptor
[6] = molecular target: Sodium-dependent noradrenaline transporter (Homo sapiens, UniProt P23975); assay: Binding affinity to human NET
[7] = molecular target: T2, Alpha-1B adrenergic receptor (Homo sapiens, UniProt P35368); assay: Binding affinity to human adrenergic Alpha-1B receptor
T2 sequence (P35368 whole entry): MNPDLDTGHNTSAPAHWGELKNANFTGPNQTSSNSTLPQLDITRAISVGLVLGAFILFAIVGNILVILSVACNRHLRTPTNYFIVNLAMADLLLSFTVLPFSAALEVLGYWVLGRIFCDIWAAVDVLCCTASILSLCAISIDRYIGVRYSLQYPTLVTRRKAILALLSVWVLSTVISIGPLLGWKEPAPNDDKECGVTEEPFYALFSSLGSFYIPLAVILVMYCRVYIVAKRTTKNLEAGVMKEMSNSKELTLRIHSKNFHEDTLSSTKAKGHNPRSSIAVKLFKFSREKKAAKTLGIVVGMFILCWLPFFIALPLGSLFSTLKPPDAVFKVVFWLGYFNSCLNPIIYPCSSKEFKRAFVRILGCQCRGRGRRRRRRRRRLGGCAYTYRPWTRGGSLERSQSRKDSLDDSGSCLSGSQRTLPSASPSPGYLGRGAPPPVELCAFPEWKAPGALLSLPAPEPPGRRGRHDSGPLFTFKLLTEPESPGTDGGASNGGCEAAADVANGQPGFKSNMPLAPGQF

[8] = molecular target: Beta-1 adrenergic receptor (Rattus norvegicus, UniProt P18090); assay: Binding affinity to rat adrenergic beta-1 receptor
Chain of Beta-1 adrenergic receptor (P18090 whole entry): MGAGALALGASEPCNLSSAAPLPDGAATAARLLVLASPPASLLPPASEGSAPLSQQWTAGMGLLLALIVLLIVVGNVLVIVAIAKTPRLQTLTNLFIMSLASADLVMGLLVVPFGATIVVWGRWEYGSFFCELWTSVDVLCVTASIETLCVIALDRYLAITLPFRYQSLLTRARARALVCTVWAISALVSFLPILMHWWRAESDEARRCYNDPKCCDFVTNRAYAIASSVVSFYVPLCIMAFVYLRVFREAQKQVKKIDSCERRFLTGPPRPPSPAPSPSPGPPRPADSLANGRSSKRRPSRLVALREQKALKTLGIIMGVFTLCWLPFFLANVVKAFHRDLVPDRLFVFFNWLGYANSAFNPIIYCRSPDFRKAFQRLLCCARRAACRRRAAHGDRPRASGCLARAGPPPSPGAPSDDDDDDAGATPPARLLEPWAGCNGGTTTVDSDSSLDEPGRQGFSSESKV

[9] = molecular target: Sigma non-opioid intracellular receptor 1 (Rattus norvegicus, UniProt Q9R0C9); assay: Binding affinity to rat sigma 1 receptor
Chain of Sigma non-opioid intracellular receptor 1 (Q9R0C9 whole entry): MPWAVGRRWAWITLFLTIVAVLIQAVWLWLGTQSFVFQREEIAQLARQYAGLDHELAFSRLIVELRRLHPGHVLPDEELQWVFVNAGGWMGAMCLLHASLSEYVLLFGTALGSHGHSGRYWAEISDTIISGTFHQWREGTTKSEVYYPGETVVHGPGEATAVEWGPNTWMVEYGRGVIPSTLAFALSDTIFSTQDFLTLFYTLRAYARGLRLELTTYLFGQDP

Histamine H4 receptor = Histamine H4 receptor (Cavia porcellus, UniProt Q91ZY3); assay: Binding affinity to guinea pig histamine H4 receptor
Histamine H2 receptor = Histamine H2 receptor (Cavia porcellus, UniProt P47747); assay: Binding affinity to guinea pig histamine H2 receptor
Chain of Histamine H2 receptor (P47747 whole entry): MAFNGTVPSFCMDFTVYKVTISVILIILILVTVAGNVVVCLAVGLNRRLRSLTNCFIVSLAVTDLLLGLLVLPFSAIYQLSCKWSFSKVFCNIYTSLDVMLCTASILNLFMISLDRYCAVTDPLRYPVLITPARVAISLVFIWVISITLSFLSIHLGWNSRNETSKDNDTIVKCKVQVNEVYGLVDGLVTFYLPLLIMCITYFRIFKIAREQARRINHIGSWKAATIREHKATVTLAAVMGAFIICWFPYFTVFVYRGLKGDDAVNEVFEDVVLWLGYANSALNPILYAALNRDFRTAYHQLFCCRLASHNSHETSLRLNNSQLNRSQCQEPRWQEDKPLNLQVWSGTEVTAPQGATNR

[10] = molecular target: Delta-type opioid receptor (Homo sapiens, UniProt P41143); assay: Binding affinity to human delta opioid receptor
[11] = molecular target: Muscarinic acetylcholine receptor M5 (Homo sapiens, UniProt P08912); assay: Binding affinity to human muscarinic M5 receptor
[12] = molecular target: T3, Alpha-1A adrenergic receptor (Homo sapiens, UniProt P35348); assay: Binding affinity to human adrenergic alpha1A receptor
T3 sequence (P35348 whole entry): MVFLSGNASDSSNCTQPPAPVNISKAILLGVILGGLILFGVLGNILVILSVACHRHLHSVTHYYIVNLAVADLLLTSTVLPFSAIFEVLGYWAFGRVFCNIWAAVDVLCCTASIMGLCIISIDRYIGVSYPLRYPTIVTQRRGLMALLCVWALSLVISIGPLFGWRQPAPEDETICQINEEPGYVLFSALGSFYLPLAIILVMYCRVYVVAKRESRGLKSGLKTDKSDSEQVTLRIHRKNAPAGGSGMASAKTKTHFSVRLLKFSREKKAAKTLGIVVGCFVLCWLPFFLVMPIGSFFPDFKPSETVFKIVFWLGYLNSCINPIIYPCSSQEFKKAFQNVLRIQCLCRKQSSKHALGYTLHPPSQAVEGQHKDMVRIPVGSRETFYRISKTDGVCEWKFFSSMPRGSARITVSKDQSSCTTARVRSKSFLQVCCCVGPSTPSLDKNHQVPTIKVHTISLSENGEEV

[13] = molecular target: Muscarinic acetylcholine receptor M1 (Homo sapiens, UniProt P11229); assay: Binding affinity to human muscarinic M1 receptor
Chain of Muscarinic acetylcholine receptor M1 (P11229 whole entry): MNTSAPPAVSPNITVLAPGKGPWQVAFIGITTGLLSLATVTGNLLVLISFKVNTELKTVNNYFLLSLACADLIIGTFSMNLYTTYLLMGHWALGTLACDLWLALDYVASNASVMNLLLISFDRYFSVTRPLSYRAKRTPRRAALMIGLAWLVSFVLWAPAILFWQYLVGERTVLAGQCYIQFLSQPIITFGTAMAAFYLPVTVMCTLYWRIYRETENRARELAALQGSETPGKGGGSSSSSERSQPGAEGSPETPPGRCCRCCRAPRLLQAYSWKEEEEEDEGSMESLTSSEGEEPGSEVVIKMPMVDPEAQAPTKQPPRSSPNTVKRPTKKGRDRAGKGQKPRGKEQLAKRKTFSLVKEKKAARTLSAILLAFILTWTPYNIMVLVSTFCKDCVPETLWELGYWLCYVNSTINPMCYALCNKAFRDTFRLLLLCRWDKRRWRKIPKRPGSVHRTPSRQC

[14] = molecular target: 5-hydroxytryptamine receptor 2A (Homo sapiens, UniProt P28223); assay: Binding affinity to human 5-HT2A receptor
[15] = Binding affinity to BZP receptor in rat brain; assay type: tissue-based
[16] = molecular target: 5-hydroxytryptamine receptor 1A (Homo sapiens, UniProt P08908); assay: Binding affinity to human 5-HT1A receptor
Chain of 5-hydroxytryptamine receptor 1A (P08908 whole entry): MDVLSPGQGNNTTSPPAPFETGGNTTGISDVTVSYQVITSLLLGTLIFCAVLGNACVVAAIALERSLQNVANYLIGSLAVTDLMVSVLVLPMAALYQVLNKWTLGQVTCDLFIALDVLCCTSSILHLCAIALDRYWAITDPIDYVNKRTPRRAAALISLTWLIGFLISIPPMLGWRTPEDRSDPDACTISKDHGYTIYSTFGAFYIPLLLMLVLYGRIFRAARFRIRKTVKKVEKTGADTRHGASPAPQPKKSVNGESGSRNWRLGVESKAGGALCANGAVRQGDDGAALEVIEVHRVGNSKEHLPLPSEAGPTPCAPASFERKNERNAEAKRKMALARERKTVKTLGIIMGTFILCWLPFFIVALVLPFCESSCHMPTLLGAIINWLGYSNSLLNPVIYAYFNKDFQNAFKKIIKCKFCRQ

[17] = molecular target: Alpha-1D adrenergic receptor (Homo sapiens, UniProt P25100); assay: Binding affinity to human adrenergic Alpha-1D receptor
Chain of Alpha-1D adrenergic receptor (P25100 whole entry): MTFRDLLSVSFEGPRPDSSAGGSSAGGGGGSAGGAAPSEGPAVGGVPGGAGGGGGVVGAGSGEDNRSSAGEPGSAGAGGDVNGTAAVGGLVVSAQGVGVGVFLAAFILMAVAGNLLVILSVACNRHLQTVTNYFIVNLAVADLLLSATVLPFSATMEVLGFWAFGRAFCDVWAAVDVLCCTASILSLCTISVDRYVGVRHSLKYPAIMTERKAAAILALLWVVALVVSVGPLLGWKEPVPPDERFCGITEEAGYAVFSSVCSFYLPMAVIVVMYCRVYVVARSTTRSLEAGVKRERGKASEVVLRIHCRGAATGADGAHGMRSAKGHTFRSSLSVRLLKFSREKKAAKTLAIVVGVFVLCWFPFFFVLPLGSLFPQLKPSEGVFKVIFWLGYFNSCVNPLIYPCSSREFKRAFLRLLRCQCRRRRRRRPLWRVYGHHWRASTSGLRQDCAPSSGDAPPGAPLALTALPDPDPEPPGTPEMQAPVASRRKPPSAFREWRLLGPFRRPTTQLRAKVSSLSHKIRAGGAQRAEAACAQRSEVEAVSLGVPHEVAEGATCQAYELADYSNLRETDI

[18] = molecular target: 5-hydroxytryptamine receptor 4 (Cavia porcellus, UniProt O70528); assay: Displacement of [3H]GR113808 from 5HT4 receptor in guinea pig striatal membranes; assay type: cell membranes, Striatum, Membrane
Chain of 5-hydroxytryptamine receptor 4 (O70528 whole entry): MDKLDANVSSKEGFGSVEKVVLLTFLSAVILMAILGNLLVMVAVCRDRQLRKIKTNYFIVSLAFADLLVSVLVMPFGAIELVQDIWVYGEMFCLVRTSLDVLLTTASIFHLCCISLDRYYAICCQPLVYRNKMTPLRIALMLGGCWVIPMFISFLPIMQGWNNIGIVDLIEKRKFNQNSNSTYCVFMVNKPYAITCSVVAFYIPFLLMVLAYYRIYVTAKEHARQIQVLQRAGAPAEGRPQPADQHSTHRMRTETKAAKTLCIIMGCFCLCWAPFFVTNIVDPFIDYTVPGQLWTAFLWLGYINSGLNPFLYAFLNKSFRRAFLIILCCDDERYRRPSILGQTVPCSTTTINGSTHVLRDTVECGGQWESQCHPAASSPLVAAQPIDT

[19] = molecular target: Muscarinic acetylcholine receptor M3 (Homo sapiens, UniProt P20309); assay: Binding affinity to human muscarinic M3 receptor
Chain of Muscarinic acetylcholine receptor M3 (P20309 whole entry): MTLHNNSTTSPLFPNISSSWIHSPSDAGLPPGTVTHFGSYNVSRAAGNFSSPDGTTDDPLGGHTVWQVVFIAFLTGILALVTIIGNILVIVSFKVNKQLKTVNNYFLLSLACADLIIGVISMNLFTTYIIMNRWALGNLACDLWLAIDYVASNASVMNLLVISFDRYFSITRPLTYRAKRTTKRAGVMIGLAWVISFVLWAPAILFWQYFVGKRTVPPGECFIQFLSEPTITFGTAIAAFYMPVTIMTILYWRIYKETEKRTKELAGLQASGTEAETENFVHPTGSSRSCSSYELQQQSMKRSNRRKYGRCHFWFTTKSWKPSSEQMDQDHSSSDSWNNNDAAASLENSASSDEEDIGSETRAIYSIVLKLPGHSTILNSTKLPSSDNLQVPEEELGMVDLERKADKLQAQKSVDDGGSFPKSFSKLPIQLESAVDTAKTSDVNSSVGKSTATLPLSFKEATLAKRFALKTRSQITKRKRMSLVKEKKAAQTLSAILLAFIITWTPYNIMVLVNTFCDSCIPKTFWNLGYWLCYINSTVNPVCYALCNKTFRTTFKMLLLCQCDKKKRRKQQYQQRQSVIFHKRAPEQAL

[20] = molecular target: 5-hydroxytryptamine receptor 1D (Homo sapiens, UniProt P28221); assay: Binding affinity to human 5-HT1D receptor

Chain of D(3) dopamine receptor (P19020 whole entry): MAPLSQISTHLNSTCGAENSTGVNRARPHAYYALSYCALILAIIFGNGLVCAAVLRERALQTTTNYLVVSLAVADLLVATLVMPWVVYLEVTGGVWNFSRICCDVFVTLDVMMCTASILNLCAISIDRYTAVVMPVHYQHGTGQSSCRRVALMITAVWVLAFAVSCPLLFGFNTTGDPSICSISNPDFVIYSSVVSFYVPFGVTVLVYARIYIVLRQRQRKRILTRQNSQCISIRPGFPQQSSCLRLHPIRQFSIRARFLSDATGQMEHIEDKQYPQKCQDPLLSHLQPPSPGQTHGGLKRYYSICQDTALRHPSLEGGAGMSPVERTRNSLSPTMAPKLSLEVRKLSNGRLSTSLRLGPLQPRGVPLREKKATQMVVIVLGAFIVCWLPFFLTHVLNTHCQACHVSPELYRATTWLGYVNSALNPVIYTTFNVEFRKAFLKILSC

SMILES | Ki (D(3) dopamine receptor) | Ki [1] | Ki [2] | Ki [3] | Ki [4] | Ki [5] | Ki [6] | Ki [7] | Ki [8] | Ki [9] | Ki (Histamine H4 receptor) | Ki (Histamine H2 receptor) | Ki [10] | Ki [11] | Ki [12] | Ki [13] | Ki [14] | Ki [15] | Ki [16] | Ki [17] | further results
CCCCN1CCC(COC(=O)c2ccc(N)c(OC)c2)CC1 | 6.27 µM | > 10 µM | > 10 µM | 2.86 µM | > 10 µM | > 10 µM | > 10 µM | 4.23 µM | 4.41 µM | 0.211 µM | > 10 µM | > 10 µM | > 10 µM | 4.06 µM | > 10 µM | > 10 µM | > 10 µM | > 10 µM | > 10 µM | > 10 µM | Ki [18]: 0.000738 µM; Ki [19]: 1.1 µM; Ki [20]: 5.69 µM
CCCCN1CCC(COC(=O)c2cc(Cl)c(NC)c3c2OCCO3)CC1 | 0.336 µM | 0.671 µM | > 10 µM | 0.066 µM | > 10 µM | > 10 µM | 3.23 µM | > 10 µM | > 10 µM | 0.06 µM | > 10 µM | > 10 µM | > 10 µM | 0.972 µM | 0.522 µM | > 10 µM | 1.78 µM | > 10 µM | 0.3 µM | 2.28 µM | Ki [18]: 0.000577 µM; Ki [19]: 0.823 µM; Ki [20]: 1.3 µM
